Assay type in all cases: functional
For experiment [1], the system named is P388. Briefly: In vivo antitumor activity against mouse P388 cells at 4 to 800 mg/ kg. Particulars: dose mg/ kg 4-800.
In experiment [2] the test system is P388. Briefly: Growth inhibition of mouse P388 cells after 48 hrs by particle counting method. The conditions noted are these: P388, 48 h. In a few lines:
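Murine P388 lymphocytic leukemia cells in 10% horse serum/Fisher medium, preincubated 24 hrs. Serial dilutions of the compounds were added and cells grown 48 hrs. Cell numbers were counted with a Z1 Coulter particle counter, and the ED50 for growth inhibition was calculated.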

A short description of experiment [3]: Growth inhibition of human MXPC3 cells after 48 hrs by particle counting method. Particulars: MXPC3, 48 h.
For experiment [4], the system named is MCF7. Briefly: Growth inhibition of human MCF7 cells after 48 hrs by particle counting method. Particulars: MCF7, 48 h.
The test system of experiment [5] is SF-268. The experiment can be described thus: Growth inhibition of human SF268 cells after 48 hrs by particle counting method. The conditions noted are these: SF-268, 48 h.
Experiment [6] deals with NCI-H460. The experiment can be described thus: Growth inhibition of human NCI-H460 cells after 48 hrs by particle counting method. The conditions noted are these: NCI-H460, 48 h.
Experiment [7] has as its system KM-20L2. The experiment can be described thus: Growth inhibition of human KM20L2 cells after 48 hrs by particle counting method. The conditions noted are these: KM-20L2, 48 h.
For experiment [8], the system named is DU-145. Briefly: Growth inhibition of human DU145 cells after 48 hrs by particle counting method. Particulars: DU-145, 48 h.

≈ marks a conversion by molar mass, not a printed value.

For `NCCS(=O)(=O)O` [TAURINE], the T/C in experiment [1] worked out at 123.

`CCCCCCCCCCC/C=C/[C@@H](O)[C@H](CO[C@@H]1O[C@H](CO)[C@@H](O)[C@H](O)[C@H]1O)NC(=O)CCCCCCCCCCCCCCC` [TURBOSTATIN 1]: the GI50 is 0.27 µg/mL (≈ 0.402 µM) in experiment [2]; 0.71 µg/mL (≈ 1.06 µM) in experiment [3]; 0.44 µg/mL (≈ 0.655 µM) in experiment [4]; 0.98 µg/mL (≈ 1.46 µM) in experiment [5]; 0.34 µg/mL (≈ 0.506 µM) in experiment [6]; 0.35 µg/mL (≈ 0.521 µM) in experiment [7]. Further, it took 1.6 µg/mL (≈ 2.38 µM) to inhibit growth in experiment [8] by half (GI50).

Regarding `CCCCCCCCCCC/C=C/[C@@H](O)[C@H](CO[C@@H]1O[C@H](CO)[C@@H](O)[C@H](O)[C@H]1O)NC(=O)CCCCCCCCCCCCCCCCC` [TURBOSTATIN 2], the GI50 came out at 0.15 µg/mL (≈ 0.214 µM) in experiment [2]; 1 µg/mL (≈ 1.43 µM) in experiment [3]; 0.39 µg/mL (≈ 0.557 µM) in experiment [4]; 1.9 µg/mL (≈ 2.71 µM) in experiment [5]; 0.53 µg/mL (≈ 0.757 µM) in experiment [6]; 0.35 µg/mL (≈ 0.5 µM) in experiment [7]. The same compound displayed a GI50 in experiment [8] of 1.7 µg/mL (≈ 2.43 µM).

As for `CCCCCCCCCCC/C=C/[C@@H](O)[C@H](CO[C@@H]1O[C@H](CO)[C@H](O)[C@H](O)[C@H]1O)NC(=O)CCCCCCCCCCCCCCC` [TURBOSTATIN 3], the GI50 came to 0.25 µg/mL (≈ 0.372 µM) in experiment [2]; 1.6 µg/mL (≈ 2.38 µM) in experiment [3]; 0.48 µg/mL (≈ 0.714 µM) in experiment [4]; 1.9 µg/mL (≈ 2.83 µM) in experiment [5]; 0.55 µg/mL (≈ 0.818 µM) in experiment [6]; 0.48 µg/mL (≈ 0.714 µM) in experiment [7]. This compound also displayed a GI50 in experiment [8] of 2.6 µg/mL (≈ 3.87 µM).

Regarding `CCCCCCCCCCC/C=C/[C@@H](O)[C@H](CO[C@@H]1O[C@H](CO)[C@H](O)[C@H](O)[C@H]1O)NC(=O)CCCCCCCCCCCCCCCCC` [TURBOSTATIN 4], the GI50 in experiment [2] turned out to be 0.29 µg/mL (≈ 0.414 µM); in experiment [3], 0.93 µg/mL (≈ 1.33 µM); in experiment [4], 0.44 µg/mL (≈ 0.629 µM); in experiment [5] it was 1.5 µg/mL (≈ 2.14 µM); in experiment [6] it was 0.49 µg/mL (≈ 0.7 µM); in experiment [7] it was 0.41 µg/mL (≈ 0.586 µM). In experiment [8], this compound had a GI50 of 2.6 µg/mL (≈ 3.71 µM).

The GI50 is the concentration at which growth is held to half of that of the control. A low value points to more potent growth inhibition.

These data come from ChEMBL document CHEMBL1158800, “Antineoplastic agents. 545. Isolation and structure of turbostatins 1-4 from the Asian marine mollusk Turbo stenogyrus” (2005).
